# High-throughput results: PubChem BioAssay, several laboratories
# Hits are enriched below; roughly 1.3% of the tested compounds scored in any of these assays.
# TAG inh: inhibitors of triacylglycerol accumulation; H9c2 cells, Nile Red lipid (TAG) fluorescence; cells loaded with 200 µM oleic acid; inhibition, % at 12.5 µM; hit rate 0.66% among 230,000;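 active means pattern-corrected inhibition of lipid staining of at least 50% with the nuclear-stain viability signal not falling by more than 50%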;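 further: 0% = DMSO wells and 100% = triacsin C control wells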
# STK33 kinase inh: inhibitors of human STK33 kinase. purified STK33, MBP phosphorylation, ADP-Glo luminescence. hit rate 0.073% among 320,000. Q9BYT3. inhibition, % at 10 µM;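 active means inhibition at or above 25%, using the most active replicate where run in duplicate; inactive means inhibition below 25%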
# Target sequence (Q9BYT3 whole entry, looked up): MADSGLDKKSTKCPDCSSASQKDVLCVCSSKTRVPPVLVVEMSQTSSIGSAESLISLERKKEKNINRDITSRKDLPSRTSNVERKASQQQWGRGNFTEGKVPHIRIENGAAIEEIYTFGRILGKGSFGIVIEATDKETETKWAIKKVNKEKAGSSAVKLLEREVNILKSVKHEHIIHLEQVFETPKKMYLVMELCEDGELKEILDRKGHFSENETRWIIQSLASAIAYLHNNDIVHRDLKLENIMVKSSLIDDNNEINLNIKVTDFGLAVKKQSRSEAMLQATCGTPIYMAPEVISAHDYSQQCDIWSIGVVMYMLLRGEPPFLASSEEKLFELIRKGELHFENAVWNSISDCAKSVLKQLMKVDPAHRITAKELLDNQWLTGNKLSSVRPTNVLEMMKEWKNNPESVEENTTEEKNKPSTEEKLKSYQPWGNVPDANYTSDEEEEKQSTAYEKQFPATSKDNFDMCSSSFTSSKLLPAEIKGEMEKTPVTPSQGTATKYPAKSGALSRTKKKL
# GSK3B inh: inhibitors of human GSK3beta kinase; GST-GSK3beta kinase, ADP-Glo luminescence, 60 min; stronger effect = lower value; activity score (negative = inhibition), % at 10 µM; hit rate 0.038% among 300,000;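 active means more than half of replicate wells score below -50%, meaning over 50% inhibition versus plate controls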;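 further: 0% = median DMSO wells and -100% = median GW8510 positive control wells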
#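 Test system: GST-fused GSK3beta enzyme, cell-free | Quantity: 1.6 ng GST-GSK3beta enzyme per well | Reagent: 25 µM ATP with peptide substrate | Schedule: 60 min enzyme reaction, room temperature | Signal: Luminescent ADP-Glo measurement of ADP formed | Read-out basis: Score relative to plate controls | Control set: DMSO and 20 µM GW8510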
# LANA-H2B inh: blocks KSHV LANA binding to histone H2A/H2B; inhibition, % (test concentration not listed); hit rate 0.6% among 320,000; cell-free LANA-H2A/H2B peptide, fluorescence polarization; AID 2629; in the data active means inhibition mostly above about 10%, no sharp cut-off; inactive means mostly below about 6.7%
# Hep lipid drop: modulators of hepatic lipid droplet formation. AML12 mouse hepatocytes, oleate lipid droplets, BODIPY imaging. inhibition, % at 6.5 µM. hit rate 0.4% among 240,000. AID 1656;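 active means lipid droplet intensity inhibited by at least 50%, with more than 500 cells counted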
#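 Assay system: AML12 hepatocytes (mouse) / Also added: 100 µM oleic acid challenge / Times: overnight treatment with compound plus oleate / Detection: high-content imaging of BODIPY-stained droplets and DAPI nuclei / Evaluation: % inhibition of lipid droplet signal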
# GSK3A inh: inhibitors of human GSK-3 alpha kinase | ADP-Glo luminescence, 60 min | inhibition, % at 10 µM | hit rate 0.1% among 320,000 | AID 2650;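 active means more than half of replicates show inhibition above 20%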;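 further: GST-tagged GSK-3 alpha with peptide substrate and 25 µM ATP; 0% = DMSO neutral wells and 100% = GW8510 positive control wells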
# Hep lipid conf: confirmation of inhibitors of hepatic lipid droplet formation; AML12 mouse hepatocytes, BODIPY lipid droplet imaging; droplets induced with 100 µM oleic acid; shares compounds with Hep lipid drop; inhibition, % at 5.2 µM; hit rate 65% among 870;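 active means inhibition of lipid droplet metric at least 50%, with more than 300 cells in each of four replicates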;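 further: plate controls were DMSO with oleic acid for no effect and 5 µM Triacsin-C for full effect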
# AML12 cytotox: counter-screen for cytotoxicity in AML12 mouse hepatocytes; shares compounds with Hep lipid drop; DAPI nuclear morphology cytotoxicity imaging; stronger effect = higher value; cells fed 100 µM oleate overnight; z-score at 5 µM; hit rate 3% among 870; in the data active means z-score above about 6.3;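 further: compound exposure lasted overnight at 37 °C before fixation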
# AML12 tox ATP: confirmation of cytotoxicity in AML12 mouse hepatocytes. cytotoxicity, % at 50 µM. AML12 mouse hepatocyte viability, ATP luminescence; cells loaded with 100 µM oleic acid. 530 tested, under 10 active. shares compounds with Hep lipid drop;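 active means cytotoxicity above 50% in each of four replicates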;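 further: compound exposure lasted overnight at 37 °C before the ATP read; 0% = DMSO-treated cells and 100% = wells with no cells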
# An asterisk follows results filed as active; i = inactive; . = no result shown; + = active, no number.
SMILES,TAG inh,STK33 kinase inh,GSK3B inh,LANA-H2B inh,Hep lipid drop,GSK3A inh,others
CC(OC(=O)c1ccc2c(c1)OCCO2)C(=O)NC1CCCCC1C (centres undefined),20.0,-1.8,-1.0,0.6,.,-0.8,
O=C(Nc1ccc([N+](=O)[O-])cn1)c1cc(-c2cccc(Br)c2)nc2ccccc12,.,-1.8,0.0,-3.0,63.6*,-3.5,Hep lipid conf=64.2*;AML12 cytotox=-0.171;AML12 tox ATP=10.1
Oc1ccccc1/C=N/Nc1ncc(Br)cn1,.,0.3,-7.3,+,-2.9,6.6,
O=C(NCc1ccccc1Cl)c1ccc2c(c1)SC1=NS(=O)(=O)CCN12,10.6,-0.1,5.4,-20.5,3.0,1.0,
Cc1cccc(NC(=O)c2cccc(OC(=S)N3CCOCC3)c2)c1,.,-0.6,-1.7,1.7,83.9*,1.4,Hep lipid conf=104.2*;AML12 cytotox=0.0916;AML12 tox ATP=5.2
CN(C)c1ccc(N=Nc2ccccc2Br)cc1,.,1.1,0.4,-3.4,67.2*,-0.2,Hep lipid conf=112.5*;AML12 cytotox=0.0388;AML12 tox ATP=80.6*
COc1cccc(CNC(=O)C2CCCN(c3nc4ccccc4o3)C2)c1 (centres undefined),.,-1.2,-1.7,14.4*,.,-3.1,
CN(c1ccccc1)S(=O)(=O)c1ccc(NC(=O)c2nc(S(C)(=O)=O)ncc2Cl)cc1,.,-1.8,-0.6,6.3,-0.2,-0.4,
COC(=O)c1c(C)noc1-c1ccc(Cl)cc1,17.0,0.4,-9.0,0.6,-9.1,-2.4,
CC1Cc2cc(S(=O)(=O)NCCC(=O)N(C)Cc3ccccc3)ccc2N1C(=O)C1CC1 (centres undefined),.,-0.4,-3.8,-0.4,61.0*,-2.7,Hep lipid conf=66.7*;AML12 cytotox=-0.836;AML12 tox ATP=20.6
CCOC(=O)c1cc(-c2ccccc2)sc1NC(=O)C(C)C,.,-1.1,1.6,0.5,-3.6,-0.1,
O=C(Nc1cccc(-c2cccc(Cl)c2)c1)C1CCN(Cc2ccon2)CC1,-28.7,-2.8,3.2,-3.4,8.5,-0.4,
Cc1cc(O)c(C(=O)/C=C/c2ccccc2O)c(=O)o1,.,-1.3,7.0,157.9*,-1.8,-1.8,
CCCOc1ccccc1C(=O)N(Cc1ccc(C)o1)C1CCS(=O)(=O)C1 (centres undefined),.,-0.3,0.4,5.2,64.6*,.,Hep lipid conf=77.6*;AML12 cytotox=0.476;AML12 tox ATP=-3.1
CCCC(=O)Nc1ccc2oc(-c3cccnc3)nc2c1,13.5,-0.4,1.8,-2.3,-0.9,0.4,
O=C(Nc1ccccc1N1CCN(C(=O)c2ccccc2)CC1)c1ccc(Br)o1,-3.2,9.4,-7.9,1.6,13.1,31.1,
O=C(Nc1cccc(-c2csc(Nc3ccccc3)n2)c1)c1cc([N+](=O)[O-])cc(C(F)(F)F)c1,27.2,-2.2,0.2,-0.2,1.8,-1.5,
CCC(Sc1nc2ccsc2c(=O)n1-c1ccc(Cl)c(C)c1)C(=O)NCc1ccco1 (centres undefined),.,.,0.6,.,53.6*,.,Hep lipid conf=63.7*;AML12 cytotox=0.0759
CC1(NC(=O)NCc2ccccc2)CCS(=O)(=O)C1 (centres undefined),.,-1.8,-2.4,-1.1,12.1,-5.0,
CCCCOc1ccc(/C=C/C(=O)OCC(=O)c2c(N)n(C)c(=O)n(C)c2=O)cc1OCC,8.3,-1.0,2.8,-1.4,52.2*,1.2,Hep lipid conf=67.1*;AML12 cytotox=-0.413;AML12 tox ATP=-2.2
N#Cc1c(SCC(N)=O)nc2c(c1-c1ccc(O)cc1)CCCC2,.,-0.9,-0.2,0.0,3.4,-0.1,
Cc1cc(NC(=S)Nc2ccccc2)ccc1Br,.,0.5,0.8,21.9*,.,-1.8,
COc1ccccc1CC(=O)NCC(c1ccco1)N1CCCCC1 (centres undefined),2.0,-2.0,-0.5,-5.8,-10.5,0.5,
COc1ccc(N(CC(=O)Nc2cc(Cl)ccc2C)S(=O)(=O)c2c(C)noc2C)cc1,.,-1.6,3.7,51.4*,-13.9,1.6,
Oc1ccc(-c2cn3cc(C(F)(F)F)ccc3n2)cc1,.,2.7,-2.0,-3.1,12.0,1.8,
SMILES,TAG inh,STK33 kinase inh,GSK3B inh,LANA-H2B inh,Hep lipid drop,GSK3A inh,others
CCc1cccc(C)c1NC(=O)C1CCCN(S(C)(=O)=O)C1 (centres undefined),.,-1.2,2.5,3.6,4.7,-2.0,
COc1ccc(OC)c(NC(=O)CCCNC(=O)c2ccc(Cl)cc2)c1,.,-1.1,1.6,-6.5,58.4*,0.7,Hep lipid conf=73.0*;AML12 cytotox=-0.556;AML12 tox ATP=15.2
Cc1cccc(-c2cccc(NC(=O)C3CCCN(C(=O)c4ocnc4C)C3)c2)c1 (centres undefined),34.6,-0.5,-2.5,0.1,5.2,-0.4,
COc1ccc(NC(=O)[C@H](C)NC(=O)[C@@H]2Cc3ccccc3CN2C(=O)OC(C)(C)C)cc1,.,-0.1,0.6,-7.6,54.8*,0.4,Hep lipid conf=91.3*;AML12 cytotox=-1.1;AML12 tox ATP=9.0
CN(C)S(=O)(=O)c1cc(NC(=O)COC(=O)Cc2cccc3ccccc23)ccc1Cl,.,-2.0,2.0,-2.9,11.6,-0.4,
O=C(Nc1cccnc1)Nc1ccc(Cl)cc1Cl,.,-0.6,4.6,0.2,5.7,-2.0,
COc1cccc2nc3c(C(=O)NCCN(C)C)cccc3cc12,115.6,.,.,.,.,.,
COc1ccc(Cl)cc1NC(=O)C/C(C)=N/NC(=O)c1ccccc1[N+](=O)[O-],.,0.1,-0.2,4.4,-2.2,-3.7,
CCOc1ccc2c(c1)-c1c(ssc1=S)C(C)(C)N2C(=O)CSC1=NCCS1,.,0.1,-1.8,-1.0,53.5*,-3.2,Hep lipid conf=12.6;AML12 cytotox=0.203
CN1CC(=O)Nc2ccc([N+](=O)[O-])cc2C1=O,.,-0.4,-3.5,2.9,91.4*,0.1,Hep lipid conf=25.7;AML12 cytotox=-1.22
Cc1ccc(CNC(=O)c2ccc(N3CCC4(CC3)CC(c3ccccc3)=NO4)c(NC(=O)c3ccccc3)c2)cc1,6.1,1.6,-1.9,2.4,.,-6.6,
COc1ccccc1CNS(=O)(=O)c1ccc2c(c1)CC(C)N2C(=O)C1CCC1 (centres undefined),.,1.9,1.5,-0.6,64.4*,-0.1,Hep lipid conf=99.3*;AML12 cytotox=0.0839;AML12 tox ATP=21.5
COc1ccc(NC(=O)Nc2cccc3ccccc23)c(OC)c1,18.6,-0.5,-2.1,4.7,55.8*,-5.5,Hep lipid conf=82.9*;AML12 cytotox=-0.235;AML12 tox ATP=8.8
CNCCNC[C@H](Cc1cccc2ccccc12)NCCc1ccccc1,-1.9,1.5,.,2.7,.,4.6,
